Measured values reported in ChEMBL document CHEMBL1154492, “Synthesis and activity of fibrillogenesis peptide inhibitors related to the 17-21 beta-amyloid sequence” (Eur J Med Chem, 2009).
Active and inactive are the calls of the source. The calls are words filed in the database; no cut-off is given here. Residues, ends and D or L forms follow the SMILES beside them.

Assays:
[1] = Chemical stability assessed as compound remaining after proteolytic cleavage after 20 hrs in presence of chymotrypsin; type: physicochemical; conditions: read-out: Stability
Summary of the method: (§1)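 Each peptide at 0.76 mg/mL was incubated in PBS with 0.1 mg/mL chymotrypsin. Intact-peptide peak area was compared with an equivalent sample incubated in PBS alone.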

[2] = Chemical stability assessed as compound remaining after proteolytic cleavage after 2 hrs in presence of chymotrypsin; type: physicochemical; conditions: read-out: Stability; summary of the method: as §1
[3] = Inhibition of amyloid beta (1 to 40) aggregation assessed as inhibition of protofbril formation
Summary of the method: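 Lyophilised Aβ1-40 was incubated in 30 mM Tris/HCl pH 7.4 at 20 °C, with or without a 10-fold molar excess of inhibitor. Aliquots taken at 30 min and 24 h were frozen, lyophilised, gold sputter-coated and imaged by scanning electron microscopy for protofibrils.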

[4] = Inhibition of amyloid beta (1 to 40) fibril formation by thioflavin T fluorescent dye assay
Summary of the method: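 Aβ1-40 fractions were dissolved in 30 mM Tris/HCl pH 7.4 at 20 °C, with or without a 10-fold molar excess of inhibitor. Aliquots taken at 0.5, 1.5, 6, 8, 15 and 24 h went into ThT in 50 mM Tris/HCl pH 8.0. Fluorescence was read at 485 nm (excitation 450 nm) at 20 °C. Percent inhibition is relative to the parent pentapeptide. Three experiments, each sample in triplicate.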

Compound | remaining at 20 h [1] | remaining at 2 h [2] | Activity [3] | Activity [4]
CC(=O)N[C@@H](CC(C)C)C(=O)N1CCC[C@H]1CS(=O)(=O)N[C@@H](Cc1ccccc1)C(=O)N[C@@H](Cc1ccccc1)C(=O)N[C@@H](CC(=O)O)C(N)=O | 15% | 35% | – | –
CC(C)C[C@H](NS(=O)(=O)CCN(C)C)C(=O)N1CCC[C@H]1C(=O)N[C@@H](Cc1ccccc1)C(=O)N[C@@H](Cc1ccccc1)C(=O)N[C@@H](CC(=O)O)C(N)=O (HELM PEPTIDE1{[CN(C)CCS(=O)(=O)[*:2]].L.P.F.F.D.[am]}$$$$V2.0) | 55% | 70% | Active | Active
CC(=O)N[C@@H](CC(C)C)C(=O)N1CCC[C@H]1CC(=O)N[C@@H](Cc1ccccc1)C(=O)N[C@@H](Cc1ccccc1)C(=O)N[C@@H](CC(=O)O)C(N)=O (HELM PEPTIDE1{[ac].L.[O=C(C[C@@H]1CCCN1[*:1])[*:2]].F.F.D.[am]}$$$$V2.0) | 15% | 35% | – | –
CC(=O)N[C@@H](CC(C)C)C(=O)N1CC[C@H]1C(=O)N[C@@H](Cc1ccccc1)C(=O)N[C@@H](Cc1ccccc1)C(=O)N[C@@H](CC(=O)O)C(N)=O (HELM PEPTIDE1{[ac].L.[O=C([C@@H]1CCN1[*:1])[*:2]].F.F.D.[am]}$$$$V2.0) | 15% | 35% | – | Active
CC(=O)N[C@@H](CC(C)C)C(=O)N1C[C@@H](c2ccccc2)[C@@H]1C(=O)N[C@@H](Cc1ccccc1)C(=O)N[C@@H](Cc1ccccc1)C(=O)N[C@@H](CC(=O)O)C(N)=O (HELM PEPTIDE1{[ac].L.[O=C([C@H]1[C@H](c2ccccc2)CN1[*:1])[*:2]].F.F.D.[am]}$$$$V2.0) | 15% | 35% | – | –
Ac-LPFFD-NH2 | – | 12% | – | –
Ac-LPFFDLPFFD-NH2 | – | 22% | – | Active
